Measured values from the M2OR odorant receptor database.

target: T1, OR11L1 (Homo sapiens) (UniProt Q8NGX0); settings: stereoisomer not certain
T1 sequence (whole entry): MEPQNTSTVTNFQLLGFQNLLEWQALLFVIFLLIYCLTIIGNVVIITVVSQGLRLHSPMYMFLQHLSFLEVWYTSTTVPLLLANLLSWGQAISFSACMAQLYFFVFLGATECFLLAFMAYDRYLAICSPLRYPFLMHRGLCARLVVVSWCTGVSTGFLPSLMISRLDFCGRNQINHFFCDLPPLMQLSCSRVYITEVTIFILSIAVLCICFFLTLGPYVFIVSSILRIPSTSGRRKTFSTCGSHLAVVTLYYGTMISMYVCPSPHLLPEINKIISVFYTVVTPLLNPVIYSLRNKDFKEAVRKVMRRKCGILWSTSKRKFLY
Method in brief: (§1)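 Whether a receptor–molecule pair is responsive (active) rests on the original authors' judgment that its measured signal was statistically different from baseline. Pairs without that judgment are non-responsive (inactive). Sources used varied assay methods, commonly transient luciferase assays in mammalian cell lines.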
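Note: active if original authors judged signal statistically different from baseline.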

Odorant receptor agonist call, inactive:
CC1=NC(C)C(C)S1 (stereo not given)
CCCCC(S)C(C)CO (stereo not given)
CC1=C(O)C(=O)OC1C (stereo not given)
CC(CO)CS (stereo not given)
Cc1cnc(C)c(C)n1
CCCCCC(=O)C(C)C(C)=O (stereo not given)
CCC(S)C(C)CO (stereo not given)
CC1CCCCCCCCCCCCC(=O)C1 (stereo not given)
CCCCCCC=CCCC=O
CCC1OC(C)=C(O)C1=O (stereo not given)
CCCCCC(S)C(C)CO (stereo not given)
CC(=O)c1c(C)c([N+](=O)[O-])c(C(C)(C)C)c([N+](=O)[O-])c1C
CCC1OC(=O)C(O)=C1C (stereo not given)
CCCC(S)CCOC(C)=O (stereo not given)
CC1=C(O)C(=O)C(C)O1 (stereo not given)

target: T2, OR12D2 (Homo sapiens) (UniProt P58182); settings: stereoisomer not certain
T2 sequence (whole entry): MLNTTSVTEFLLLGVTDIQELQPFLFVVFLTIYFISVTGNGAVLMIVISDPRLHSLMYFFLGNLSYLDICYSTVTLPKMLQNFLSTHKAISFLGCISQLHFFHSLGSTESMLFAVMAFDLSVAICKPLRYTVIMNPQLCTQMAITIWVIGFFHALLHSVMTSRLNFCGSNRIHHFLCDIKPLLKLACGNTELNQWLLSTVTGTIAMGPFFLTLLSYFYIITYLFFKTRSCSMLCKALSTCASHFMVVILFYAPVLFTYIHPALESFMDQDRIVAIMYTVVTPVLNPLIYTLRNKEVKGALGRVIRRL
Method in brief: as §1

Odorant receptor agonist call, inactive:
CC1=NC(C)C(C)S1 (stereo not given)
CCCCC(S)C(C)CO (stereo not given)
CC1=C(O)C(=O)OC1C (stereo not given)
CC(CO)CS (stereo not given)
Cc1cnc(C)c(C)n1
CCCCCC(=O)C(C)C(C)=O (stereo not given)
CCC(S)C(C)CO (stereo not given)
CC1CCCCCCCCCCCCC(=O)C1 (stereo not given)
CCCCCCC=CCCC=O
CCC1OC(C)=C(O)C1=O (stereo not given)
CCCCCC(S)C(C)CO (stereo not given)
CC(=O)c1c(C)c([N+](=O)[O-])c(C(C)(C)C)c([N+](=O)[O-])c1C
CCC1OC(=O)C(O)=C1C (stereo not given)
CCCC(S)CCOC(C)=O (stereo not given)
CC1=C(O)C(=O)C(C)O1 (stereo not given)

target: T3, OR12D3 (Homo sapiens) (UniProt Q9UGF7); settings: stereoisomer not certain
T3 sequence (whole entry): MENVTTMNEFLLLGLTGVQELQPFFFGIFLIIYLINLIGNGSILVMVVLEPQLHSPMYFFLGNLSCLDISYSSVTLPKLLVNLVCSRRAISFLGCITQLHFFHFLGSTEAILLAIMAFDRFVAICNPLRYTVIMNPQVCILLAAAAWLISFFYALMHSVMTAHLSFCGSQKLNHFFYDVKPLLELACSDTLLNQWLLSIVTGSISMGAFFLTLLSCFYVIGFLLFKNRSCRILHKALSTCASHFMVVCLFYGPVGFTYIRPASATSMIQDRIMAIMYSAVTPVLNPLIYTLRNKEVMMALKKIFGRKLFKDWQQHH
Method in brief: as §1

Odorant receptor agonist call, inactive:
CC1=NC(C)C(C)S1 (stereo not given)
CCCCC(S)C(C)CO (stereo not given)
CC1=C(O)C(=O)OC1C (stereo not given)
CC(CO)CS (stereo not given)
Cc1cnc(C)c(C)n1
CCCCCC(=O)C(C)C(C)=O (stereo not given)
CCC(S)C(C)CO (stereo not given)
CC1CCCCCCCCCCCCC(=O)C1 (stereo not given)
CCCCCCC=CCCC=O
CCC1OC(C)=C(O)C1=O (stereo not given)
CCCCCC(S)C(C)CO (stereo not given)
CC(=O)c1c(C)c([N+](=O)[O-])c(C(C)(C)C)c([N+](=O)[O-])c1C
CCC1OC(=O)C(O)=C1C (stereo not given)
CCCC(S)CCOC(C)=O (stereo not given)
CC1=C(O)C(=O)C(C)O1 (stereo not given)

target: T4, OR13A1 (Homo sapiens) (UniProt Q8NGR1); settings: stereoisomer not certain
T4 sequence (whole entry): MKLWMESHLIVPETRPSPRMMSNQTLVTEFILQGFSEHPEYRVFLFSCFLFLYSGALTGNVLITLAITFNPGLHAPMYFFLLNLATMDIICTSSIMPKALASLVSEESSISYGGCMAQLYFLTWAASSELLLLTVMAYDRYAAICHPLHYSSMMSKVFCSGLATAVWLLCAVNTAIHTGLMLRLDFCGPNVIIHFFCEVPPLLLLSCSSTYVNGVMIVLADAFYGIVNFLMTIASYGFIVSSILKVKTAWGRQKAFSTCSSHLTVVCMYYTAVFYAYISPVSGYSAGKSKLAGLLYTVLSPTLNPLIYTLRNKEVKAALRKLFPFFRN
Method in brief: as §1

Odorant receptor agonist call, inactive:
CC1=NC(C)C(C)S1 (stereo not given)
CCCCC(S)C(C)CO (stereo not given)
CC1=C(O)C(=O)OC1C (stereo not given)
CC(CO)CS (stereo not given)
Cc1cnc(C)c(C)n1
CCCCCC(=O)C(C)C(C)=O (stereo not given)
CCC(S)C(C)CO (stereo not given)
CC1CCCCCCCCCCCCC(=O)C1 (stereo not given)
CCCCCCC=CCCC=O
CCC1OC(C)=C(O)C1=O (stereo not given)
CCCCCC(S)C(C)CO (stereo not given)
CC(=O)c1c(C)c([N+](=O)[O-])c(C(C)(C)C)c([N+](=O)[O-])c1C
CCC1OC(=O)C(O)=C1C (stereo not given)
CCCC(S)CCOC(C)=O (stereo not given)
CC1=C(O)C(=O)C(C)O1 (stereo not given)

target: T5, OR13C2 (Homo sapiens) (UniProt Q8NGS9); settings: stereoisomer not certain
T5 sequence (whole entry): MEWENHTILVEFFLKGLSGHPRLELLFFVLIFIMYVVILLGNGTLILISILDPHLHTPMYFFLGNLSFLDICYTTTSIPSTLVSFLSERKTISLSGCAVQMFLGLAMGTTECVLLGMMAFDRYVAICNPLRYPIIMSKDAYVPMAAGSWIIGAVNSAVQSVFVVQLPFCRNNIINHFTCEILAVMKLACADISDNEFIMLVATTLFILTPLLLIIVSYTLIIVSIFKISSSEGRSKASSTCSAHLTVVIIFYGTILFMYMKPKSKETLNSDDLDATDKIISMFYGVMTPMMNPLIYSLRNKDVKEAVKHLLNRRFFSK
Method in brief: as §1

Odorant receptor agonist call, inactive:
CC1=NC(C)C(C)S1 (stereo not given)
CCCCC(S)C(C)CO (stereo not given)
CC1=C(O)C(=O)OC1C (stereo not given)
CC(CO)CS (stereo not given)
Cc1cnc(C)c(C)n1
CCCCCC(=O)C(C)C(C)=O (stereo not given)
CCC(S)C(C)CO (stereo not given)
CC1CCCCCCCCCCCCC(=O)C1 (stereo not given)
CCCCCCC=CCCC=O
CCC1OC(C)=C(O)C1=O (stereo not given)
CCCCCC(S)C(C)CO (stereo not given)
CC(=O)c1c(C)c([N+](=O)[O-])c(C(C)(C)C)c([N+](=O)[O-])c1C
CCC1OC(=O)C(O)=C1C (stereo not given)
CCCC(S)CCOC(C)=O (stereo not given)
CC1=C(O)C(=O)C(C)O1 (stereo not given)

target: T6, OR13C3 (Homo sapiens) (UniProt Q8NGS6); settings: stereoisomer not certain
T6 sequence (whole entry): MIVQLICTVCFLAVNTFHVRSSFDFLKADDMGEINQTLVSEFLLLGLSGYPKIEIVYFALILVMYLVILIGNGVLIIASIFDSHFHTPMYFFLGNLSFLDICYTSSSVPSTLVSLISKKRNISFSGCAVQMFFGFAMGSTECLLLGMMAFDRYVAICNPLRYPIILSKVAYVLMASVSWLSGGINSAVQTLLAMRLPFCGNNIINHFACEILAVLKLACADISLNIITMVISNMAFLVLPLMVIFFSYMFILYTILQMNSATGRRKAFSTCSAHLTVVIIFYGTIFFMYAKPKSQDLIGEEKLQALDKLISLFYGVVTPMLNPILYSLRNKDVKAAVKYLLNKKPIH
Method in brief: as §1

Odorant receptor agonist call, inactive:
CC1=NC(C)C(C)S1 (stereo not given)
CCCCC(S)C(C)CO (stereo not given)
CC1=C(O)C(=O)OC1C (stereo not given)
CC(CO)CS (stereo not given)
Cc1cnc(C)c(C)n1
CCCCCC(=O)C(C)C(C)=O (stereo not given)
CCC(S)C(C)CO (stereo not given)
CC1CCCCCCCCCCCCC(=O)C1 (stereo not given)
CCCCCCC=CCCC=O
CCC1OC(C)=C(O)C1=O (stereo not given)
CCCCCC(S)C(C)CO (stereo not given)
CC(=O)c1c(C)c([N+](=O)[O-])c(C(C)(C)C)c([N+](=O)[O-])c1C
CCC1OC(=O)C(O)=C1C (stereo not given)
CCCC(S)CCOC(C)=O (stereo not given)
CC1=C(O)C(=O)C(C)O1 (stereo not given)

target: T7, OR13C4 (Homo sapiens) (UniProt Q8NGS5); settings: stereoisomer not certain
T7 sequence (whole entry): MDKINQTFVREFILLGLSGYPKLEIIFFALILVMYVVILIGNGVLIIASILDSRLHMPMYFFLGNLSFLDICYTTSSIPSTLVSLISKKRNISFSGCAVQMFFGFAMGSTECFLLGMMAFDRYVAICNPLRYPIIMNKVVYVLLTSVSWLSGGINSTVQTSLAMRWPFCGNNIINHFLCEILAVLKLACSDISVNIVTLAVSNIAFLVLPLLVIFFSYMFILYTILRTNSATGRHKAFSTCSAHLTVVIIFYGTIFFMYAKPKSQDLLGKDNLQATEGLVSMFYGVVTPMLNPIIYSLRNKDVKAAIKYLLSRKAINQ
Method in brief: as §1

Odorant receptor agonist call, inactive:
CC1=NC(C)C(C)S1 (stereo not given)
CCCCC(S)C(C)CO (stereo not given)
CC1=C(O)C(=O)OC1C (stereo not given)
CC(CO)CS (stereo not given)
Cc1cnc(C)c(C)n1
CCCCCC(=O)C(C)C(C)=O (stereo not given)
CCC(S)C(C)CO (stereo not given)
CC1CCCCCCCCCCCCC(=O)C1 (stereo not given)
CCCCCCC=CCCC=O
CCC1OC(C)=C(O)C1=O (stereo not given)
CCCCCC(S)C(C)CO (stereo not given)
CC(=O)c1c(C)c([N+](=O)[O-])c(C(C)(C)C)c([N+](=O)[O-])c1C
CCC1OC(=O)C(O)=C1C (stereo not given)
CCCC(S)CCOC(C)=O (stereo not given)
CC1=C(O)C(=O)C(C)O1 (stereo not given)
